OX1R antag-1: OX1R (human) antagonism | O43613 | OX1R-expressing cells, FRET antagonist read-out | inhibition, % at 6.6 µM | hit rate 1.8% among 330,000 | AID 485270; in the data active means inhibition mostly above about 38%, no sharp cut-off; inactive means mostly below about 40%;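 further: 0% = agonist challenge alone and 100% = reference antagonist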
Target sequence (O43613 whole entry, looked up): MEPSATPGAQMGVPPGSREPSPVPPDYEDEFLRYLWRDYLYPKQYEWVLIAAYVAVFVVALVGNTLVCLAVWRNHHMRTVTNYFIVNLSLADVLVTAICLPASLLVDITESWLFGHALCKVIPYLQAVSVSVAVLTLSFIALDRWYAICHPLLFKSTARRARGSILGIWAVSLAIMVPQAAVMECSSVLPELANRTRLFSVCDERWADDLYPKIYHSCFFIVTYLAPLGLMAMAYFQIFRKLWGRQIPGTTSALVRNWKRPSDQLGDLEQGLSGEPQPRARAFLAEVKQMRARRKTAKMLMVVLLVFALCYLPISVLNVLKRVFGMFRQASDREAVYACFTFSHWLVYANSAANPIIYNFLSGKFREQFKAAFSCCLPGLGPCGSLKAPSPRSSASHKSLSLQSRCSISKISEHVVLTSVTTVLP
OX1R antag-2: antagonists of human orexin 1 receptor; CHO/OX1R cells, Fluo-8 calcium fluorescence, orexin A; hit rate 0.43% among 330,000; inhibition, % at 5 µM;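 active means inhibition above its plate's threshold, mean inhibition of all tested compounds on the plate plus 3 SD, cut at about 37% in these data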;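 further: 0% = orexin A challenge wells and 100% = SB-334867-A antagonist wells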
CHO parental Ca: signal in parental CHO cells, OX1R antagonist counter-screen | parental CHO-K1, ATP-induced calcium, Fluo-8 fluorescence | inhibition, % at 5.6 µM | hit rate 0.63% among 330,000 | AID 463079;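 active means inhibition above that plate's mean sample inhibition plus 3 SD, cut at about 26% in these data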;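 further: 0% = ATP-challenged DMSO wells and 100% = DMSO wells without ATP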
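Material – parental CHO cells · Reagent – ATP stimulus · Compound – single nominal dose of 5.6 µM per compound · Detection – Fluo-8 fluorescence · Read-out basis – percent inhibition of calcium signal · Controls – ATP-challenged DMSO wells low, unchallenged DMSO wells high · Repeats – no replicates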
CHO-K1 Ca antag: M1 antagonist counterscreen hit in parental CHO-K1 cells; ATP-induced calcium, Fluo-8 fluorescence; hit rate 0.6% among 360,000; inhibition, % at 3 µM;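 active means inhibition above a per-plate cutoff, the plate's mean sample inhibition plus 3 SD, cut at about 24% in these data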;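 further: 0% = DMSO plus EC80 ATP and 100% = DMSO alone without ATP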
M1 PAM parental: counter-screen for M1 PAMs: effect in parental CHO-K1 cells; hit rate 0.02% among 360,000; ATP EC20, Fluo-8 calcium fluorescence; 0% at ATP EC20, 100% at ATP max; activation, % at 3 µM;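 active means activation above the run cutoff, the mean activation of all test compounds plus 3 SD, cut at about 40% in these data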;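 further: peak over basal fluorescence ratio in a 140 s read after ATP addition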
CHO-K1 Ca ag: nonselective activator or artifact in parental CHO-K1 cells. hit rate 0.48% among 360,000. activation, % at 3 µM. AID 602248. Fluo-8 calcium fluorescence; scaled to maximal ATP response, vehicle zero; in the data active means activation above about 15%;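 further: untransfected CHO-K1 host cells lacking M1 receptor as counterscreen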
* marks the source's active call; other numbers are inactive results; / = no result given. Sampled rows, rich in hits. Any-hit rate of the full collection: about 2.9%.

SMILES	OX1R antag-1	OX1R antag-2	CHO parental Ca	CHO-K1 Ca antag	M1 PAM parental	CHO-K1 Ca ag
Cc1ccc(Nc2ccc(C(=O)O)cc2[N+](=O)[O-])cc1	3	-21	-5	-10	-9	0
NC(=O)C(CC(=O)O)NC(=O)[C@@H]1CCOc2c(I)cc([N+](=O)[O-])cc2C(=O)N[C@@H](CCC(=O)O)C(=O)N[C@@H](CO)C(=O)N1 (stereo partly drawn)	70*	2	-4	/	/	/
CN(C)S(=O)(=O)c1cccc(NC(=O)c2ccc(OC(F)(F)F)cc2)c1	17	-14	5	13	5	19*
CCn1c(=O)c(C(=O)Nc2nc3ccccc3[nH]2)c(O)c2ccccc21	34	106*	98*	20	9	2
CC1CCCC(C)N1C(=O)c1ccc(S(=O)(=O)NCc2ccco2)cc1 (stereo not drawn)	26	-31	19	-6	19	19*
COc1ccccc1CNc1nc(NCc2ccc3occc3c2)c2sccc2n1	/	/	/	19	9	9
O=C(CCOc1ccc(F)cc1)Nc1nccs1	1	-11	-7	-9	18	1
CCc1nc2ccc(C(=O)Nc3nnc(C)s3)cc2nc1CC	16	-14	-20	10	9	0
COc1cc(Nc2c3c(nc4ccccc24)CCCC3)cc(OC)c1OC	11	-30	-10	4	7	17*
N#Cc1cn(CCOC(=O)c2cccc(C(F)(F)F)c2)c(=O)[nH]c1=O	14	-11	-8	37*	-13	1
CCOC(=O)c1c(C)nc2c(c1-c1cc(OC)ccc1OC)C(=O)c1ccccc1-2	19	-12	2	-4	11	0
O=[N+]([O-])c1ccc(O)c(/C=N/n2cnc3ccccc32)c1	48*	19	-8	-2	9	4
Cc1cccc(CN2CCN([C@@H]3CS(=O)(=O)N[C@H]3COCc3ccccc3)CC2)c1	/	/	/	8	7	1
O=C(OCc1cccc([N+](=O)[O-])c1)c1cc(=O)[nH]c2ccccc12	2	-20	-12	/	/	/
O=C1NC(=Nc2ccc3ccccc3c2)S/C1=C/c1ccco1	42*	5	-13	4	-4	0
Cc1nc2ccccc2c2oc(C(=O)Nc3ccc(C(C)C)cc3)cc12	66*	-16	-42	25*	-12	0
O=C(CC1C(=O)NCCN1Cc1ccccc1C(F)(F)F)NC1CCCCC1 (stereo not drawn)	15	-21	-29	-9	-5	0
Cc1ccc2[nH]cc(C(=O)CN3CCN(c4ccccc4F)CC3)c2c1	8	-4	1	-6	7	16*
Brc1cccc(-c2n[nH]c(-c3ccccc3)n2)c1	71*	63*	97*	13	-9	1
COc1cccc(OCC(=O)Nc2cc(Cl)ccc2Oc2ccccc2)c1	19	-16	40*	-4	11	1
COc1ccc(OC)c(CCNC(=O)c2cccc(NC(=O)C3=C(C)OCCS3)c2)c1	41*	-10	-23	-7	-5	5
c1ccc(N(c2ccccc2)c2nc(-n3ccnc3)nc(-n3ccnc3)n2)cc1	42	82*	42*	5	16	6
O=c1oc(-c2ccc(Cl)cc2[N+](=O)[O-])nc2ccccc12	/	/	/	8	-6	-1
CCOc1cc(C2NC(=O)CCC2[N+](=O)[O-])cc(Br)c1OCC (stereo not drawn)	-5	-9	-2	-5	2	0
O=C(CN1C(=O)NC2(CCCCC2)C1=O)Nc1cccc(S(=O)(=O)N2CCCC2)c1	2	-25	-8	-12	-13	0
SMILES	OX1R antag-1	OX1R antag-2	CHO parental Ca	CHO-K1 Ca antag	M1 PAM parental	CHO-K1 Ca ag
Cc1cc(C)c2c(CN3CCN(CCO)CC3)cc(=O)oc2c1	13	-1	0	29*	-7	-1
O=C1CCCC/C1=C/Nc1ccc2c(c1)OCO2	7	-6	-3	29*	-7	0
Cc1c([N+](=O)[O-])c(C(=O)NC2CCCCC2)nn1C	-8	7	-5	-9	9	0
Oc1c(Br)cc(Br)c(/C=N/n2c(-c3ccccc3)n[nH]c2=S)c1Br	71*	3	-3	3	3	3
COCCCn1c(SCC(=O)Nc2ccccc2F)nnc1-c1ccoc1C	4	-10	3	-6	-12	1
O=C(Nc1ccccc1)OCCCCCOC(=O)Nc1ccccc1	26	-2	10	26*	0	9
CCCNS(=O)(=O)c1ccc(CCC(=O)Nc2cc(Cl)ccc2Oc2ccccc2)cc1	/	/	/	17	-6	4
CC(C)CNC(=S)N1CCN(c2nc3ccccc3s2)CC1	14	11	72*	-1	4	12
COc1ccc(/C=N/NC(=O)c2nn(-c3ccccc3)c(=O)c3c(N)scc23)cc1	70*	0	-3	-10	4	0
O=C(COc1ccc(F)cc1)N/N=C/c1cccc2cccnc12	12	-32	-19	-2	-3	1
COc1ccc(-c2ccc3c(c2)S(=O)(=O)c2cccc(C(=O)O)c2C3=O)cc1OC	22	6	1	3	5	0
CNC(=O)C(=O)NCC1OCCN1S(=O)(=O)c1ccc([N+](=O)[O-])cc1 (stereo not drawn)	72*	-25	-6	-4	8	0
CCCC(=O)Nc1ccccc1NC(=O)CN(C)S(=O)(=O)c1ccccc1	26	-14	-18	-6	25	4
COC(=O)C1CCN(S(=O)(=O)Cc2ccccc2Cl)CC1	/	/	/	-7	17	1
O=C(Cc1csc(NC(=O)Nc2ccc(Cl)cc2)n1)NCc1ccccn1	6	-17	-10	2	4	5
CCOc1ccc(CN(C)C(=O)c2cc(S(=O)(=O)N3CCCC3)ccc2C)cc1	0	-22	-10	-4	-16	4
O=c1[nH]c2cc(Cl)c(Br)cc2o1	/	/	/	-3	15	16*
Cn1cccc1C(=O)c1cccc([N+](=O)[O-])c1	40	-11	-11	-13	12	0
COc1cccc(/C=C2\SC(=S)N(NS(=O)(=O)c3ccccc3)C2=O)c1OC	50*	-14	-13	-11	7	1
O=Cc1ccc(-c2ccc(F)cc2)o1	3	-8	2	-9	14	0
COc1ccc(-c2cc(C(=O)OCC(=O)Nc3ccc4c(c3)OCO4)c3ccccc3n2)cc1	65*	-8	-10	-7	20	1
